Screening results deposited in PubChem by Broad Institute.
CAL PDZ FP-1 = CAL PDZ (human) peptide binding inhibition | purified CAL PDZ, TMR-peptide fluorescence polarization, 1 h | hit rate 0.92% among 300,000 | inhibition, % at 24.9 µM;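 active = mean inhibition of at least 30% with at least half of replicates also reaching 30%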
N-glyco inh = blocks N-linked glycosylation in D54 reporter cells; hit rate 0.23% among 360,000; reporter increase, % at 12.5 µM; AID 588692; D54 ERlucT glycosylation luciferase reporter, 24 h; percent of 100 nM tunicamycin response;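 active = mean luciferase reporter signal, scaled so untreated is 0 and the glycosylation-blocking control 100, at or above a set limit in every replicate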;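 also: luciferase carries N-glycosylation sites so blocking glycosylation raises the light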
CAL PDZ FP-2 = blocks peptide binding to human CAL PDZ domain. Q9HD26. purified CAL PDZ, TMR-peptide fluorescence polarization, 1 h. inhibition, % at 20 µM. hit rate 0.02% among 330,000. AID 504414;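 active = highest replicate inhibition of at least 40%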
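Assay system – tagged CAL PDZ protein CerCALP, purified · Timing – 1 h at RT · Compound – single point, 20 µM · Measured by – fluorescence polarization from S- and P-plane intensities, G-factor corrected · Evaluation – inhibition from polarization loss · Probe or stimulus – TMR reporter peptide T*-PRC34 · Buffer or medium – pH 7.4 phosphate-saline buffer, reducing agent, detergent, IgG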
Vif imaging = HIV Vif inhibition; HEK293T cells, Vif self-association by quenched fluorescence, imaging, 24 h; inhibition, % at 7.49 µM; hit rate 0.35% among 340,000; in the data active = inhibition above about 50%, passing the limit was not always enough
PvdQ inh = blocks Pseudomonas aeruginosa PvdQ acylase activity; purified PvdQ acylase, fluorescence plate reader; inhibition, % at 10 µM; hit rate 0.063% among 340,000; in the data active = inhibition above about 30%, passing the limit was not always enough
CDK5 p35 inh = blocks human CDK5/p35 kinase activity | hit rate 0.01% among 330,000 | Recombinant CDK5/p35, ADP-Glo luminescence, 60 min | inhibition, % at 10 µM;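 active = highest replicate inhibition of at least 50% and at least 75% of replicates reaching 50%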
Target sequence (Q00535 whole entry, looked up): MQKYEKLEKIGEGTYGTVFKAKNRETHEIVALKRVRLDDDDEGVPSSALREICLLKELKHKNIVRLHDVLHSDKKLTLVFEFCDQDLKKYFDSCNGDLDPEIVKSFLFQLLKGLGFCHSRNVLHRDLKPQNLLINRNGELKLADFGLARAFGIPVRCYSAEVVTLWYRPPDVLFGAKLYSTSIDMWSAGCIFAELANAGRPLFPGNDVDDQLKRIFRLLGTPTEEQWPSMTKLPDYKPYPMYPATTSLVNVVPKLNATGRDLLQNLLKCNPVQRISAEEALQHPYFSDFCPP
Target sequence (Q15078 whole entry, looked up): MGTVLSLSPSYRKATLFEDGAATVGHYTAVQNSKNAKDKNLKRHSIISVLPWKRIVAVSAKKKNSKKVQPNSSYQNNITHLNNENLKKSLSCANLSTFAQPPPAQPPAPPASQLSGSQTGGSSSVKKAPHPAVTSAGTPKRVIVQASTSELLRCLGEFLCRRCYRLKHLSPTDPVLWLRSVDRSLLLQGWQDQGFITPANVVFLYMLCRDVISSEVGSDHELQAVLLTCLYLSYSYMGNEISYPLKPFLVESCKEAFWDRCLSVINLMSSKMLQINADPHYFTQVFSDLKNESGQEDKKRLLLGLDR
A number is an active result; 0 = inactive; ? = inconclusive; - = not tested or not shown; ! = not active in a repeat. An excerpt weighted towards active compounds, which were near 1.4% of everything screened.

SMILES	CAL PDZ FP-1	N-glyco inh	CAL PDZ FP-2	Vif imaging	PvdQ inh	CDK5 p35 inh
CC1CCN(C(=O)c2[nH]cnc2C(=O)N[C@H](C)c2ccccc2)CC1	0	0	0	0	0	0
NC(N)=N/N=C/c1ccc2cccc(OCc3ccccc3)c2n1	0	29	0	0	0	0
COc1cc(C(=O)COC(=O)c2cc([N+](=O)[O-])ccc2N2CCOCC2)ccc1OC(F)F	0	0	0	0	0	0
COC(=O)c1cccc(NC(=S)NCCC2=CCCCC2)c1	0	0	0	55.1	0	0
COc1cc(OC)c(N(C)S(=O)(=O)c2cccc(C(=O)OCc3c(C)noc3C)c2)cc1Cl	0	0	0	0	0	0
O=C1[C@@H](Oc2ccccc2)[C@@H](c2cccnc2)N1c1ccccc1	0	0	0	0	0	0
O=C1[C@@H]2Cc3c([nH]c4ccccc34)C(c3ccccc3)N2C(=O)CN1C1CC1 (stereo partly specified)	0	0	-	0	0	0
O=C(Nc1cccc(C(=O)N2CCOCC2)c1)C1CCCC1	0	0	0	-	0	0
COc1ccc([C@H]2CC(=O)C=C(c3cc4ccccc4s3)C2)cc1	0	0	0	50.6	0	0
CC(C)C(=O)NNC(=O)C1CC1(c1ccccc1)c1ccccc1 (stereo unspecified)	0	0	0	0	0	0
CN1CCN(C(=O)c2cccc(S(=O)(=O)N3CCCC3)c2)CC1	0	0	0	0	0	0
C=CCNc1ncnc2c1ncn2[C@H]1CN(Cc2ccccc2)C[C@@H](COC(C)=O)O1	-	0	-	0	-	-
COCC(=O)Oc1c(S(=O)(=O)c2ccc(C)cc2)c(C)nn1C(C)(C)C	0	0	0	0	0	0
CCOC(=O)N1CCC(N2C(=O)c3ccccc3C2Nc2ccc(C)cc2)CC1 (stereo unspecified)	0	0	0	0	0	0
C=CCNC(=S)N1CCC(C(=O)c2ccc(Cl)cc2)CC1	0	0	0	0	0	0
CNS(=O)(=O)c1cccc(C(=O)OCC(=O)c2cc(C)n(-c3ccc4c(c3)OCO4)c2C)c1	0	0	0	0	0	0
Cc1ccc(Cl)c(NC(=O)COC(=O)C2CCC2)c1Cl	54.7	0	0	0	0	0
O=C(NCc1cccs1)c1ccncc1	74	0	0	0	0	0
CCOC(=O)C1=C(C)NC(C)=C(C(=O)OC)C1c1cccc([N+](=O)[O-])c1 (stereo unspecified)	0	0	0	135	0	0
CCOC(=O)c1cc(-c2ccccc2)sc1NC(=S)Nc1cc(C)ccn1	0	0	0	169.1	0	0
CN(C)CCCNCCCNC(=O)c1ccco1	0	0	0	65!	0	0
CN(CCO)c1nc(N)c2c(N)nc3c(c2c1C#N)CC(=O)N3Cc1cccs1	122.9	0	0	0	0	0
COc1ccc(Nc2nccc(-c3ccc(C#N)cc3)n2)cc1	0	0	0	0	0	54.6
Cc1ccc(-n2c(C)nc3ccsc3c2=O)cc1	-	0	0	0	0	0
COc1ccc(CCNC(=O)C(=O)N/N=C/c2cccs2)cc1OC	78	0	0	0	0	0
SMILES	CAL PDZ FP-1	N-glyco inh	CAL PDZ FP-2	Vif imaging	PvdQ inh	CDK5 p35 inh
CSCCC(NC(=O)c1ccco1)C(=O)NCCc1ccc(Cl)cc1 (stereo unspecified)	100	0	0	0	0	0
CCOC(=O)c1ccc2[nH]c3c(c2c1)CCCCC3=O	37	0	0	0	0	0
Cc1ccccc1CCNC(=O)Cn1ccc2cc(S(=O)(=O)N3CCCC3)ccc21	0	0	0	0	0	0
C[C@H](NC(=O)c1nc[nH]c1C(=O)NC(c1ccccc1)c1ccccc1)C(=O)OCc1ccccc1	0	0	0	0	0	0
Cc1ccccc1OCC(=O)Nc1nnc(C2CCCC2)s1	0	0	0	0	0	0
COc1cccc(/C=N/NC(=O)c2cnccn2)c1O	90	0	0	0	0	0
Cc1cc(OCc2cc(C(=O)N(Cc3nccn3C)C(C)C)no2)cc(C)c1Cl	0	0	0	0	0	0
CCCC(=O)n1nc(-c2ccc(C)cc2)nc1NCc1ccco1	80.6	0	0	0	0	0
O=C(/C=C/c1ccco1)Nc1ccccn1	-	0	0	0	0	0
Cc1ccc(C(=O)NC(=C(Cl)Cl)S(=O)(=O)c2ccc(C)cc2)cc1	0	?	0	0	0	0
c1ccc(-c2ccc(-c3ccccn3)s2)nc1	41	0	0	0	0	0
CCN1/C(=C/c2ccc3cc(C)ccc3[n+]2CC)Sc2ccccc21	0	0	0	0	0	0
CCOc1ncccc1C(=O)Nc1ccc2nc(C)sc2c1	0	0	0	0	0	0
COc1cc(C(=O)NCC2CCCCC2)cc(OC)c1OC	65	0	0	0	0	0
FC(F)(F)c1cc(-c2ccccc2)nc(N2CCCCC2)n1	0	0	0	0	0	0
CN(C)S(=O)(=O)N1C(=O)c2ccccc2C1=O	0	0	-	0	0	0
COc1ccc(C2C3=C(CC(C)(C)CC3=O)Nc3cc4c(cc32)OCO4)cc1 (stereo unspecified)	0	0	0	0	0	0
CCOCCCn1c(=S)[nH]c2cc(C(=O)NC3CCCC(C)C3C)ccc2c1=O (stereo unspecified)	62	0	0	0	0	0
COc1ccc(C=O)cc1CN1CCCN(Cc2ccccc2F)S1(=O)=O	0	0	0	0	0	0
CC1CCC(NC(=O)c2nn(C)c3c2CSc2ccccc2-3)CC1 (stereo unspecified)	70.2	0	0	?	0	0
O=S(=O)(c1ccc2c(c1)CCCN2)N1CCCC1	58	0	0	0	0	0
COc1ccc(S(=O)(=O)N2CCCCC2)cc1NC(=O)C1CC(=O)N(Cc2ccccc2)C1 (stereo unspecified)	0	0	0	0	0	0
COc1ccc(S[C@@H](CCN2CC[C@H](O)CCC2=O)c2ccccc2)cc1	0	0	0	-	0	0
Cc1cccc(C(=O)Nc2cc(Cl)ccc2-n2cncn2)c1[N+](=O)[O-]	0	0	0	0	0	0
O=C(Nc1ccccc1N1CCOCC1)c1ccc(Cl)c(S(=O)(=O)NCc2ccco2)c1	91	0	0	0	0	0
O=C(Cn1c(=O)oc2cc(S(=O)(=O)N3CCCCC3)ccc21)N1CCc2ccccc21	0	0	0	53	0	0
CCN(Cc1nc2ccccc2c(=O)[nH]1)C(=O)c1cccc(S(=O)(=O)N2CCc3ccccc32)c1	0	0	0	0	0	0
Cc1cc(C)nc(NC(=S)NC(=O)c2ccccc2F)n1	-	0	-	0	-	-
O=C1OC2C(O)COC23OC(O)CCC13O (stereo unspecified)	-	0	-	0	-	-
